Source: ChEMBL document CHEMBL1155262, “A new class of anticonvulsants possessing 6 Hz activity: 3,4-dialkyloxy thiophene bishydrazones” (Eur J Med Chem, 2009)
The source made the active and inactive calls. No cut-off for these calls is given here.

Columns and labels:
Mus musculus [1] = experiment: Anticonvulsant activity in mouse CF1 albino assessed as inhibition of minimal electric shock-induced seizure at 60 mg/kg, ip after 0.5 hrs; assay type: functional, organism-based; set-up: dose 60 mg/kg
Method in brief: (§1)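 6 Hz psychomotor seizure model in male CF-1 albino mice dosed i.p. Four mice per time point (0.25, 0.5, 1, 2, 4 h) received corneal-electrode current of 32 mA for 3 s. Untreated mice show a minimal clonic phase followed by stereotyped automatistic behaviour. Results given as number protected out of 4.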

Mus musculus [2] = experiment: Anticonvulsant activity in mouse CF1 albino assessed as inhibition of minimal electric shock-induced seizure at 60 mg/kg, ip after 4 hrs; assay type: functional, organism-based; set-up: dose 60 mg/kg; method in brief: as §1
Mus musculus [3] = experiment: Anticonvulsant activity in mouse CF1 albino assessed as inhibition of minimal electric shock-induced seizure at 100 mg/kg, ip after 0.5 hrs; assay type: functional, organism-based; set-up: dose 100 mg/kg; method in brief: as §1
Mus musculus [4] = experiment: Anticonvulsant activity in mouse CF1 albino assessed as inhibition of minimal electric shock-induced seizure at 100 mg/kg, ip after 0.25 hrs; assay type: functional, organism-based; set-up: dose 100 mg/kg; method in brief: as §1
Mus musculus [5] = experiment: Anticonvulsant activity in mouse CF1 albino assessed as inhibition of minimal electric shock-induced seizure at 60 mg/kg, ip after 2 hrs; assay type: functional, organism-based; set-up: dose 60 mg/kg; method in brief: as §1
Mus musculus [6] = experiment: Anticonvulsant activity in mouse CF1 albino assessed as inhibition of minimal electric shock-induced seizure at 60 mg/kg, ip after 1 hr; assay type: functional, organism-based; set-up: dose 60 mg/kg; method in brief: as §1
Mus musculus [7] = experiment: Anticonvulsant activity in mouse CF1 albino assessed as inhibition of minimal electric shock-induced seizure at 100 mg/kg, ip after 4 hrs; assay type: functional, organism-based; set-up: dose 100 mg/kg; method in brief: as §1
Mus musculus [8] = experiment: Anticonvulsant activity in mouse CF1 albino assessed as inhibition of minimal electric shock-induced seizure at 60 mg/kg, ip after 0.25 hrs; assay type: functional, organism-based; set-up: dose 60 mg/kg; method in brief: as §1
Mus musculus [9] = experiment: Anticonvulsant activity in mouse CF1 albino assessed as inhibition of minimal electric shock-induced seizure at 100 mg/kg, ip after 1 hr; assay type: functional, organism-based; set-up: dose 100 mg/kg; method in brief: as §1
Mus musculus [10] = experiment: Anticonvulsant activity in mouse CF1 albino assessed as inhibition of subcutaneous metrazole-induced seizure at 300 mg/kg, ip after 4 hrs; assay type: functional, organism-based; set-up: dose 300 mg/kg
Mus musculus [11] = experiment: Anticonvulsant activity in mouse CF1 albino assessed as inhibition of minimal electric shock-induced seizure at 30 mg/kg, ip after 4 hrs; assay type: functional, organism-based; set-up: dose 30 mg/kg; method in brief: as §1
Mus musculus [12] = experiment: Anticonvulsant activity in mouse CF1 albino assessed as inhibition of minimal electric shock-induced seizure at 30 mg/kg, ip after 2 hrs; assay type: functional, organism-based; set-up: dose 30 mg/kg; method in brief: as §1
Mus musculus [13] = experiment: Anticonvulsant activity in mouse CF1 albino assessed as inhibition of maximal electric shock-induced seizure at 300 mg/kg, ip after 4 hrs; assay type: functional, organism-based; set-up: dose 300 mg/kg
Method in brief: (§2)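 Male CF-1 albino mice (18–25 g); compound suspended in 0.5% methyl cellulose/water or PEG 200, given i.p. at 30, 100 and 300 mg/kg (0.01 mL/g). Tested 0.5 or 4 h after dosing. Protection = abolition of hind limb tonic extensor component of MES seizure.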

Mus musculus [14] = experiment: Anticonvulsant activity in ip dosed mouse CF1 albino assessed as inhibition of maximal electric shock-induced seizure after 0.5 hrs; assay type: functional; method in brief: as §2
Mus musculus [15] = experiment: Neurotoxicity against mouse CF1 albino assessed as minimal motor impairment at 300 mg/kg, ip after 0.5 hrs by rotord test; assay type: toxicity, organism-based; set-up: dose 300 mg/kg, route intraperitoneal; conditions: in vivo
Method in brief: (§3)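 Rotorod minimal motor impairment in male CF-1 albino mice (18–25 g) after i.p. dosing at 30, 100 or 300 mg/kg in 0.5% methyl cellulose/water or PEG 200. Mice placed on a rod rotating at 6 rpm at 0.5 or 4 h. Value is minimum dose causing impairment in at least one mouse.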

Mus musculus [16] = experiment: Neurotoxicity against mouse CF1 albino assessed as minimal motor impairment at 300 mg/kg, ip after 4 hrs by rotord test; assay type: toxicity, organism-based; set-up: dose 300 mg/kg, route intraperitoneal; conditions: in vivo; method in brief: as §3
Mus musculus [17] = experiment: Anticonvulsant activity in mouse CF1 albino assessed as inhibition of subcutaneous metrazole-induced seizure at 300 mg/kg, ip after 0.5 hrs; assay type: functional, organism-based; set-up: dose 300 mg/kg

Compound | Activity (Mus musculus [1]) | Activity (Mus musculus [2]) | Activity (Mus musculus [3]) | Activity (Mus musculus [4]) | Activity (Mus musculus [5]) | Activity (Mus musculus [6]) | Activity (Mus musculus [7]) | Activity (Mus musculus [8]) | Activity (Mus musculus [9]) | Activity (Mus musculus [10]) | Activity (Mus musculus [11]) | Activity (Mus musculus [12]) | Activity (Mus musculus [13]) | Activity (Mus musculus [14]) [mg/kg] | Activity (Mus musculus [15]) | Activity (Mus musculus [16]) | Activity (Mus musculus [17])
CCCCCCCOc1c(C(=O)N/N=C/c2ccc([N+](=O)[O-])cc2)sc(C(=O)N/N=C/c2ccc([N+](=O)[O-])cc2)c1OCCCCCCC | inactive | inactive | Active | inactive | inactive | inactive | inactive | inactive | inactive | – | – | – | – | – | – | – | –
C/C(=N\NC(=O)c1sc(C(=O)N/N=C(\C)c2cccs2)c2c1OCCO2)c1cccs1 | – | – | – | – | – | – | inactive | – | – | inactive | inactive | inactive | inactive | 300 | Not Active | Not Active | inactive
